Measured values: ChEMBL document CHEMBL1121663, “(Acylaryloxy)acetic acid diuretics. 3. 2,3-Dihydro-5-acyl-2-benzofurancarboxylic acids, a new class of uricosuric diuretics” (1981)
“And” between values parts separate entries of the source, which are not always exact repeats. Equal entries are not always repeated.

How the values were obtained:
Canis familiaris [1] = experiment: Compound was tested for diuretic activity in dogs at 5 mg/kg dose after intravenous administration measured as microequivalent of Cl-/minute; 5/156 (Control/Drug treated); format: functional, Canis lupus familiaris, Urine
How it was run: (§1)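 Intravenous dog clearance study. A priming iv injection of 1.5 mL/kg isoosmotic pH 7.4 phosphate buffer (20 mg PO4/kg) was given first. This was followed by infusion of 3 mL/min pH 7.4 buffer containing 4% mannitol (6.9 mg PO4/min) throughout the experiment. Urinary Na+, K+ and Cl- were measured by standard methods. Each value is the mean of the two highest consecutive 15-min collections.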

Canis familiaris [2] = experiment: Compound was tested for diuretic activity in dogs at 5 mg/kg dose after intravenous administration measured as microequivalent of K+/minute; 15/33 (Control/Drug treated); format: functional, Canis lupus familiaris, Urine; how it was run: as §1
Canis familiaris [3] = experiment: Compound was tested for diuretic activity in dogs at 5 mg/kg dose after intravenous administration measured as microequivalent of Na+/minute; 12/166 (Control/Drug treated); format: functional, Canis lupus familiaris, Urine
Rattus norvegicus [4] = experiment: Natriuretic activity in rats at 9 mg/kg of dosage; mequiv of Na; format: functional
How it was run: (§2)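 Rats housed three per metabolism cage received placebo vehicle or compound as a suspension in a final volume of 5.0 mL orally, with placebo groups run concurrently. Urine was collected over 0–5 h and analysed for Na+, K+ and Cl− by standard methods. Values are mequiv per cage, given as geometric means of three cages per dose level.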

Pan troglodytes = experiment: Compound was tested for natriuretic activity in chimpanzee at 5 mg/kg dose activity is measured as microequivalent of Na+/minute; muequiv of Na+/min; format: functional
How it was run: (§3)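 Inulin iv gave GFR; urate and inulin clearances and Na+, K+, Cl- excretion were measured by AutoAnalyzer. Controls were three 20-min periods; compound was given orally in aqueous solution via nasal catheter. Response was the mean of eight 15-20 min periods, reported as treatment minus control from single experiments.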

Rattus norvegicus [5] = experiment: Natriuretic activity in rats at 81 mg/kg of dosage; mequiv of Na; format: functional; how it was run: as §2
Rattus norvegicus [6] = experiment: Natriuretic activity in rats at 3 mg/kg of dosage; mequiv of Na; format: functional; how it was run: as §2
Canis familiaris [7] = experiment: Diuretic activity in dogs following 5 mg/kg oral administration.
Rattus norvegicus [8] = experiment: Natriuretic activity in rats at 27 mg/kg of dosage; mequiv of Na; format: functional; how it was run: as §2
Canis familiaris [9] = experiment: Compound was tested for diuretic activity in dogs at 5 mg/kg dose after oral administration measured as microequivalent of Na+/minute; format: functional, Canis lupus familiaris, Urine
How it was run: (§4)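 Oral dog test: water loading (250 mL po, then 500 mL 1 h later). One hour later bladders were emptied by catheter and compound or placebo given in gelatin capsules. Dogs were kept in metabolism cages. Voided urine plus catheterized bladder urine was pooled at 5 h, and Na+, K+ and Cl- were measured by standard methods. Geometric means are reported.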

Canis familiaris [10] = experiment: Compound was tested for diuretic activity in dogs at 5 mg/kg dose after oral administration measured as microequivalent of Cl-/minute; format: functional, Canis lupus familiaris, Urine; how it was run: as §4
Canis familiaris [11] = experiment: Compound was tested for diuretic activity in dogs at 5 mg/kg dose after intravenous administration measured as microequivalent of Cl-/minute; format: functional, Canis lupus familiaris, Urine; conditions: in the assay text read “oral” for “intravenous”
Canis familiaris [12] = experiment: Compound was tested for diuretic activity in dogs at 5 mg/kg dose after oral administration measured as microequivalent of Na+/minute
Canis familiaris [13] = experiment: Compound was tested for diuretic activity in dogs at 5 mg/kg dose after intravenous administration measured as microequivalent of K+/minute; format: functional, Canis lupus familiaris, Urine; conditions: in the assay text read “oral” for “intravenous”
Canis familiaris [14] = experiment: Compound was tested for diuretic activity in dogs at 5 mg/kg dose after oral administration measured as microequivalent of K+/minute; format: functional, Canis lupus familiaris, Urine; how it was run: as §4
Canis familiaris [15] = experiment: Compound was tested for diuretic activity in dogs at 5 mg/kg dose after intravenous administration measured as microequivalent of Cl-/minute; 9/132 (Control/Drug treated); format: functional, Canis lupus familiaris, Urine; how it was run: as §1
[16] = Compound was tested for natriuretic activity in chimpanzee at 5 mg/kg dose activity is measured as ratio of clearance of urate / […]; Curate/Cinulin; format: functional; how it was run: as §3
Canis familiaris [17] = experiment: Compound was tested for diuretic activity in dogs at 5 mg/kg dose after intravenous administration measured as microequivalent of Na+/minute; 22/144 (Control/Drug treated); format: functional, Canis lupus familiaris, Urine
Canis familiaris [18] = experiment: Compound was tested for diuretic activity in dogs at 5 mg/kg dose after intravenous administration activity is measured as microequivalent of Cl-/minute (Control/Drug treated); format: functional, Canis lupus familiaris, Urine; conditions: in the assay text read “oral” for “intravenous”
Canis familiaris [19] = experiment: Compound was tested for diuretic activity in dogs at 5 mg/kg dose after intravenous administration measured as microequivalent of K+/minute (Control/Drug treated); format: functional, Canis lupus familiaris, Urine; conditions: in the assay text read “oral” for “intravenous”
Canis familiaris [20] = experiment: Compound was tested for diuretic activity in dogs at 5 mg/kg dose after oral administration measured as microequivalent of Na+/minute; remark: listed apart in the source
Rattus norvegicus [21] = experiment: Compound was tested for natriuretic activity in rats at 3 mg/kg of dosage; mequiv of Na+ x 100/cage; format: functional; how it was run: as §2
Canis familiaris [22] = experiment: Compound was tested for diuretic activity in dogs at 5 mg/kg dose after intravenous administration measured as microequivalent of Cl-/minute; 4/72 (Control/Drug treated); format: functional, Canis lupus familiaris, Urine; how it was run: as §1
Canis familiaris [23] = experiment: Compound was tested for diuretic activity in dogs at 5 mg/kg dose after intravenous administration measured as microequivalent of K+/minute; 6/37 (Control/Drug treated); format: functional, Canis lupus familiaris, Urine; how it was run: as §1
Canis familiaris [24] = experiment: Compound was tested for diuretic activity in dogs at 5 mg/kg dose after intravenous administration measured as microequivalent of Na+/minute; 5/95 (Control/Drug treated); format: functional, Canis lupus familiaris, Urine
Canis familiaris [25] = experiment: Compound was tested for diuretic activity in dogs at 5 mg/kg dose after intravenous administration, activity is expressed as urine volume; 1/2; format: functional, Canis lupus familiaris
Canis familiaris [26] = experiment: Compound was tested for diuretic activity in dogs at 5 mg/kg dose after intravenous administration measured as microequivalent of K+/minute; 10/18 (Control/Drug treated); format: functional, Canis lupus familiaris, Urine; how it was run: as §1
Canis familiaris [27] = experiment: Compound was tested for diuretic activity in dogs at 5 mg/kg dose after intravenous administration measured as microequivalent of Cl-/minute; 6/70 (Control/Drug treated); format: functional, Canis lupus familiaris, Urine; how it was run: as §1
Canis familiaris [28] = experiment: Diuretic activity in dogs following 5 mg/kg i.v. administration.; format: functional, Canis lupus familiaris, Urine; conditions: route intravenous
Canis familiaris [29] = experiment: Compound was tested for diuretic activity in dogs at 5 mg/kg dose after intravenous administration, activity is expressed as urine volume; 0.6/1.3; format: functional, Canis lupus familiaris

Structure (SMILES): NS(=O)(=O)c1cc2c(cc1Cl)NCNS2(=O)=O [HYDROCHLOROTHIAZIDE]
- Cl- excretion (Canis familiaris [1]): 156 µequiv/min
- K+ excretion (Canis familiaris [2]): 33 µequiv/min
- Na+ excretion (Canis familiaris [3]): 166 µequiv/min
- Oral activity (Rattus norvegicus [4]): 112
- Oral activity (Pan troglodytes): 144

Structure (SMILES): N=C(N)NC(=O)C1Cc2cc(C(=O)c3cccs3)c(Cl)c(Cl)c2O1 (stereo not drawn)
- Oral activity (Rattus norvegicus [5]): 159
- Oral activity (Rattus norvegicus [6]): 72
- Urine volume (Canis familiaris [7]): 212 mL
- Oral activity (Rattus norvegicus [4]): 98
- Oral activity (Rattus norvegicus [8]): 143
- Oral activity (Canis familiaris [9]): 4.9
- Oral activity (Canis familiaris [10]): 4.8
- Oral activity (Canis familiaris [11]): 4.8
- Oral activity (Canis familiaris [12]): 4.9
- Oral activity (Canis familiaris [13]): 1.2
- Oral activity (Canis familiaris [14]): 1.2

Structure (SMILES): O=C(O)COc1ccc(C(=O)c2cccs2)c(Cl)c1Cl
- Cl- excretion (Canis familiaris [15]): 132 µequiv/min
- Oral activity (Rattus norvegicus [5]): 56
- Ratio [16]: 0.437
- Oral activity (Rattus norvegicus [6]): 7
- Urine volume (Canis familiaris [7]): 395 mL
- Oral activity (Rattus norvegicus [4]): 15
- Oral activity (Rattus norvegicus [8]): 43
- Oral activity (Canis familiaris [9]): 3.3
- Oral activity (Canis familiaris [10]): 5.4
- Oral activity (Pan troglodytes): 318
- Oral activity (Canis familiaris [14]): 1.8
- Na+ excretion (Canis familiaris [17]): 144 µequiv/min

Structure (SMILES): CCOC(=O)C1Cc2cc(C(=O)c3cccs3)c(Cl)c(Cl)c2O1 (stereo not drawn)
- Oral activity (Canis familiaris [18]): 8.7
- Oral activity (Rattus norvegicus [5]): 167
- Oral activity (Canis familiaris [19]): 1.6
- Oral activity (Rattus norvegicus [6]): 76
- Urine volume (Canis familiaris [7]): 166 mL
- Oral activity (Rattus norvegicus [4]): 87
- Oral activity (Rattus norvegicus [8]): 128
- Oral activity (Canis familiaris [9]): 7.7
- Oral activity (Canis familiaris [10]): 8.7
- Oral activity (Canis familiaris [20]): 7.7
- Oral activity (Canis familiaris [14]): 1.6

Structure (SMILES): Cc1c(C(=O)c2cccs2)cc2c(c1C)OC(C(=O)O)C2 (stereo not drawn)
- Oral activity (Rattus norvegicus [5]): 71
- Oral activity (Rattus norvegicus [21]): 29
- Cl- excretion (Canis familiaris [22]): 72 µequiv/min
- K+ excretion (Canis familiaris [23]): 37 µequiv/min
- Oral activity (Rattus norvegicus [4]): 68
- Oral activity (Rattus norvegicus [8]): 61
- Na+ excretion (Canis familiaris [24]): 95 µequiv/min
- Urine volume (Canis familiaris [25]): 1 mL/min

Structure (SMILES): COc1ccc(C(=O)c2cc3c(c(Cl)c2Cl)OC(C(=O)O)C3)cc1 (stereo not drawn)
- Oral activity (Rattus norvegicus [5]): 194
- Oral activity (Rattus norvegicus [6]): 40
- Urine volume (Canis familiaris [7]): 307 mL
- K+ excretion (Canis familiaris [26]): 18 µequiv/min
- Oral activity (Rattus norvegicus [4]): 96
- Oral activity (Rattus norvegicus [8]): 129
- Oral activity (Canis familiaris [9]): 14.4
- Oral activity (Canis familiaris [10]): 17.8
- Cl- excretion (Canis familiaris [27]): 70 µequiv/min
- Oral activity (Canis familiaris [14]): 2.9

Structure (SMILES): O=C(c1cccs1)c1cc2c(c(Cl)c1Cl)OC(C(=O)O)C2 (stereo not drawn)
- Oral activity (Rattus norvegicus [5]): 310
- Ratio [16]: 0.34
- Urine volume (Canis familiaris [28]): 432 mL and 541 mL
- Oral activity (Rattus norvegicus [6]): 175
- Urine volume (Canis familiaris [29]): 0.6 mL/min
- Oral activity (Rattus norvegicus [4]): 191
- Oral activity (Rattus norvegicus [8]): 257
- Oral activity (Canis familiaris [9]; 5 mg/kg): 18.7 and 37.7
- Oral activity (Canis familiaris [10]; 5 mg/kg): 24.6 and 48.5
- Oral activity (Pan troglodytes): 1360
- Oral activity (Canis familiaris [14]; 5 mg/kg): 4.2 and 5.2
